Assay results taken from ChEMBL document CHEMBL3616436, “Synthesis, cytotoxicity and antimicrobial activity of thiourea derivatives incorporating 3-(trifluoromethyl)phenyl moiety” (Eur J Med Chem, 2015).
≈ marks a conversion by molar mass, not a printed value.

system: Mycobacterium tuberculosis; assay: Antimycobacterial activity against p-aminosalicylic acid/isonicotinic acid hydrazide/etambutol/rifampicin-resistant Mycobacterium tuberculosis Spec. 210; assay type: functional
How it was run: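 Classical test-tube successive-dilution method in Youmans' modification of Proskauer and Beck liquid medium with 10% bovine serum. Inoculum came from 14-day cultures. DMSO stock was 10 mg/mL, diluted geometrically in medium. Tubes were incubated at 37 °C. Concentrations tested were 3.1, 6.2, 12.5, 25, 50 and 100 µg/ml. MIC is the minimum concentration inhibiting growth relative to compound-free tubes.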

SMILES	MIC [µg/mL]
Fc1cccc(NC(=S)Nc2cccc(C(F)(F)F)c2)c1	25 (≈ 79.5 µM)
FC(F)(F)c1cccc(NC(=S)Nc2cccc(Cl)c2)c1	100 (≈ 302 µM)
CCCCc1ccc(NC(=S)Nc2cccc(C(F)(F)F)c2)c(C)c1	50 (≈ 136 µM)
FC(F)(F)c1cccc(NC(S)=Nc2ccc(Cl)c(Cl)c2)c1	50 (≈ 137 µM)
FC(F)(F)c1cccc(NC(=S)Nc2ccc(Cl)cc2)c1	> 100
Fc1ccc(NC(=S)Nc2cccc(C(F)(F)F)c2)cc1	25 (≈ 79.5 µM)
NNC(=O)c1ccncc1 [ISONIAZID]	6.25 (≈ 45.6 µM)
N#Cc1ccc(NC(=S)Nc2cccc(C(F)(F)F)c2)cc1	> 100
CSCCCNC(=S)Nc1cccc(C(F)(F)F)c1	50 (≈ 162 µM)
O=C(NC(=S)Nc1cccc(C(F)(F)F)c1)c1ccccc1	> 100
FC(F)(F)c1cccc(NC(=S)Nc2cccc(Br)c2)c1	100 (≈ 267 µM)
O=[N+]([O-])c1ccc(NC(=S)Nc2cccc(C(F)(F)F)c2)cc1	50 (≈ 146 µM)
FC(F)(F)c1cccc(NC(=S)Nc2ccccc2)c1	50 (≈ 169 µM)
CCOC(=O)c1ccc(NC(=S)Nc2cccc(C(F)(F)F)c2)cc1	> 100
Cc1ccc(NC(=S)Nc2cccc(C(F)(F)F)c2)cc1Cl	> 100
Fc1ccc(NC(=S)Nc2cccc(C(F)(F)F)c2)cc1Cl	50 (≈ 143 µM)
Fc1ccccc1NC(=S)Nc1cccc(C(F)(F)F)c1	100 (≈ 318 µM)
FC(F)(F)c1cccc(NC(=S)NCCc2ccccc2)c1	50 (≈ 154 µM)
CCNC(=S)Nc1cccc(C(F)(F)F)c1	> 100
C=C(C)CNC(=S)Nc1cccc(C(F)(F)F)c1	> 100
FC(F)(F)c1cccc(NC(S)=NCc2ccccc2)c1	25 (≈ 80.6 µM)
FC(F)(F)c1cccc(NC(=S)NCc2ccco2)c1	> 100
COc1cccc(NC(=S)Nc2cccc(C(F)(F)F)c2)c1	> 100
FC(F)(F)c1cccc(NC(=S)NC2CCCCC2)c1	> 100
COC(=O)c1ccccc1NC(=S)Nc1cccc(C(F)(F)F)c1	> 100
